Data as given in ChEMBL document CHEMBL1131127, “Syntheses of trans-5-oxo-hexahydro-pyrrolo[3,2-b]pyrroles and trans-5-oxo-hexahydro-furo[3,2-b]pyrroles (pyrrolidine trans-lactams and trans-lactones): new pharmacophores for elastase inhibition” (J Med Chem, 1998).

How the values were obtained:
Chymotrypsinogen A [1] = molecular target: T1, Chymotrypsinogen A (Bos taurus, UniProt P00766); experiment: The compound was tested for inhibition of Chymotrypsinogen with a pre-incubation time of 15 min
Neutrophil elastase [2] = molecular target: T2, Neutrophil elastase (Homo sapiens, UniProt P08246); experiment: The compound was tested for inhibition of human neutrophil elastase enzyme with a pre-incubation time of 0 min.
T2 sequence (P08246 whole entry): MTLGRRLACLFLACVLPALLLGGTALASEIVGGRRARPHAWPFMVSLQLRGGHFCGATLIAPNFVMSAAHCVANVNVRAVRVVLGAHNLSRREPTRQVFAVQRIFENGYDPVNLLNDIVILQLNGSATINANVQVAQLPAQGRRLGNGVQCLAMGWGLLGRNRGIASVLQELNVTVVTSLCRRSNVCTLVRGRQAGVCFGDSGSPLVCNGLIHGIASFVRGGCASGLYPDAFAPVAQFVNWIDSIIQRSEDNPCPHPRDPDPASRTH
In short: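 HNE IC50: compound preincubated at 30 °C with substrate MeO-Succ-Ala-Ala-Pro-Val-p-nitroanilide, reaction started by adding HNE (0 min enzyme preincubation); p-nitroanilide release followed spectrophotometrically. Errors as standard deviations.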

Neutrophil elastase [3] = molecular target: T2, Neutrophil elastase; experiment: The compound was tested for inhibition of human neutrophil elastase enzyme with a pre-incubation time of 40 min.
In short: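 Compound preincubated with HNE for 40 min, then reaction started with MeO-Succ-Ala-Ala-Pro-Val-p-nitroanilide; p-nitroanilide release monitored spectrophotometrically to give IC50. Errors quoted as standard deviations.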

Prothrombin [4] = molecular target: T3, Prothrombin (Homo sapiens, UniProt P00734); experiment: The compound was tested for inhibition of thrombin with a pre-incubation time of 15 min.
Prothrombin [5] = molecular target: T3, Prothrombin; experiment: The compound was tested for inhibition of thrombin with a pre-incubation time of 15 min
Chymotrypsinogen A [6] = molecular target: T1, Chymotrypsinogen A; experiment: The compound was tested for inhibition of Chymotrypsinogen with a pre-incubation time of 15 min.
Prothrombin [7] = molecular target: T3, Prothrombin; experiment: The compound was tested for inhibition of thrombin with a preincubation time of 15 min
Cathepsin G = molecular target: T4, Cathepsin G (Homo sapiens, UniProt P08311); experiment: The compound was tested for inhibition of cathepsin G with a pre-incubation time of 15 min
T4 sequence (P08311 whole entry): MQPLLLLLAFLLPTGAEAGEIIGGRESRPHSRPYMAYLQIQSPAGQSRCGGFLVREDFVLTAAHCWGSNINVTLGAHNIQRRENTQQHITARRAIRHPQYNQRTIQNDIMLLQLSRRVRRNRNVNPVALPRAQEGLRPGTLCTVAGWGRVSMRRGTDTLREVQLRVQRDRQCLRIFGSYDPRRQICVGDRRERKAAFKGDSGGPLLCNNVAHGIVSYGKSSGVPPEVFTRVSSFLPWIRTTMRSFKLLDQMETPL

Neutrophil elastase [8] = molecular target: T2, Neutrophil elastase; experiment: The compound was tested for inhibition of human neutrophil elastase enzyme with a pre-incubation time of 15 min.
In short: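 IC50 against HNE determined after a 15-min preincubation of compound with enzyme; substrate MeO-Succ-Ala-Ala-Pro-Val-p-nitroanilide, p-nitroanilide release read spectrophotometrically.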

Structure (SMILES) | IC50 (Chymotrypsinogen A [1]) [µM] | IC50 (Neutrophil elastase [2]) [µM] | IC50 (Neutrophil elastase [3]) [µM] | IC50 (Prothrombin [4]) [µM] | IC50 (Prothrombin [5]) [µM] | IC50 (Chymotrypsinogen A [6]) [µM] | IC50 (Prothrombin [7]) [µM] | IC50 (Cathepsin G) [µM] | IC50 (Neutrophil elastase [8]) [µM]
C=CC[C@H]1C(=O)N(S(=O)(=O)c2cccc3ccccc23)[C@H]2CCN(C(=O)OCc3ccccc3)C12 (stereo partly drawn) | 11.5 | > 100 | 0.088 | > 100 |  |  |  |  | 
C=CC[C@H]1C(=O)O[C@H]2CCN(C(=O)OCc3ccccc3)C21 (stereo partly drawn) | 15.9 | 0.336 | 0.047 |  | 49 |  |  |  | 
C=CC[C@H]1C(=O)N[C@H]2CCN(C(=O)OCc3ccccc3)[C@@H]21 |  | > 500 | > 500 | > 100 |  | > 100 |  |  | 
C=CC[C@H]1C(=O)N(S(C)(=O)=O)[C@H]2CCN(C(=O)OCc3ccccc3)[C@H]12 | 40.6 | 0.37 | 0.056 | 53.2 |  |  |  |  | 

More lines, now with the values ahead:

IC50 (Chymotrypsinogen A [1]) [µM] | IC50 (Neutrophil elastase [2]) [µM] | IC50 (Neutrophil elastase [3]) [µM] | IC50 (Prothrombin [4]) [µM] | IC50 (Prothrombin [5]) [µM] | IC50 (Chymotrypsinogen A [6]) [µM] | IC50 (Prothrombin [7]) [µM] | IC50 (Cathepsin G) [µM] | IC50 (Neutrophil elastase [8]) [µM] | Structure (SMILES)
4.86 | 12.8 | 0.074 |  | 44.6 |  |  |  |  | C=CC[C@@H]1C(=O)O[C@H]2CCN(C(=O)OCc3ccccc3)C21 (stereo partly drawn)
0.98 | 0.023 | 0.036 |  |  |  | 78.8 |  |  | CCC[C@@H](NC(=O)N1C(=O)C(CC)(CC)[C@@H]1Oc1ccc(C(=O)N2CCN(C)CC2)cc1)c1ccc2c(c1)OCO2
4 |  |  | > 200 |  |  |  | 3.6 | 0.069 | C=CC[C@H]1C(=O)O[C@H]2CCN(C(=O)OCC)C21 (stereo partly drawn)
